The values below come from ChEMBL document CHEMBL1649065, “Solomonsterols A and B from Theonella swinhoei. The first example of C-24 and C-23 sulfated sterols from a marine source endowed with a PXR agonistic activity” (J Med Chem, 2011).

For data set [1], the system named is RAW264.7. Briefly: Cytotoxicity against mouse RAW264.7 cells at 10 to 50 uM. The class given is cell-based. Conditions: raw264.7, 50 µM. In outline: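 Murine macrophages exposed to 10 and 50 μM in presence of bacterial LPS; at end of experiment viability scored by trypan blue exclusion.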
Data set [2] deals with T1, Nuclear receptor subfamily 1 group I member 2 (Homo sapiens, UniProt O75469).
T1 sequence (O75469 whole entry): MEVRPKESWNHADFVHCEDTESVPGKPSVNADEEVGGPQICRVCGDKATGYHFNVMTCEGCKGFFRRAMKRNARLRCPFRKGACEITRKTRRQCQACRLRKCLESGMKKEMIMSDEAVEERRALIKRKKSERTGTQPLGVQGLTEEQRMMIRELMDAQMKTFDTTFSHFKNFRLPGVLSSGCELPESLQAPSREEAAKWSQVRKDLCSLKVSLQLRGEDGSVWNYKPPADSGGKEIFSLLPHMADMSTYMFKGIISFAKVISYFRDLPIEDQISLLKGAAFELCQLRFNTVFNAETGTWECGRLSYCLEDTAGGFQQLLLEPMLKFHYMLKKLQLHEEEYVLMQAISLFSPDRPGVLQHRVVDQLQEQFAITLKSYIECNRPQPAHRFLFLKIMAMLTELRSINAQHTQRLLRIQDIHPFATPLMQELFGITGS
Briefly: Induction of PXR-mediated MDR1 gene expression in human HepG2 cells at 50 uM by RT-PCR analysis. The class given is cell-based. The note with it: hepg2, 50 µM. In outline: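 HepG2 hepatocytes treated with compound; mRNA quantified by SYBR Green real-time PCR in triplicate, CT normalised to GAPDH, relative expression computed as 2^-ΔΔCT.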

Data set [3] relates to RAW264.7. Description: Immunomodulatory activity in mouse RAW264.7 cells assessed as effect on TNFalpha mRNA expression at 10 to 50 uM by RT-PCR analysis. The class given is functional, cell-based. In outline:
(§1)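 RAW264.7 macrophages incubated 24 h with 10 and 50 μM plus bacterial LPS; total RNA extracted with TRIZOL, 50 ng template amplified by SYBR Green real-time PCR (0.2 μM each primer, 40 cycles), triplicate reactions; CT normalised to GAPDH, relative expression as 2^-ΔΔCT.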

For data set [4], the target named is T2, PXR (nuclear receptor subfamily 1 group I member 2) (Homo sapiens, UniProt O75469).
T2 sequence (O75469 whole entry): T1 sequence (O75469 whole entry)
Briefly: Transactivation of PXR in human HepG2 cells assessed as induction of luciferase activity at 50 uM by luciferase reporter gene assay relative to control. Conditions: read-out: FC. Background: Reporter assays use an easily measured gene product as a stand-in for the process of interest.

The test system of data set [5] is RAW264.7. Briefly: Immunomodulatory activity in mouse RAW264.7 cells assessed as inhibition of IL1-beta mRNA expression at 50 uM by RT-PCR analysis. Type of data set: functional. In outline: as §1

Structures are written as SMILES. The source made the active and inactive calls. No cut-off for these calls is given here.

For orientation: inhibition means the change of the read-out against control, counted positive when it falls.

`C[C@H](CCCOS(=O)(=O)[O-])[C@H]1CC[C@H]2[C@@H]3CC[C@H]4C[C@H](OS(=O)(=O)[O-])[C@@H](OS(=O)(=O)[O-])C[C@]4(C)[C@H]3CC[C@]12C.[Na+].[Na+].[Na+]` [SOLOMONSTEROL A]: the Activity result with RAW264.7 [1] is listed as “Non-toxic”; in data set [2], “Active”. The result in the data set on RAW264.7 [3] was inactive. The fold induction at 50 µM in data set [4] is 4. The inhibition at 50 µM in the data set on RAW264.7 [5] came to 50%.
Consider `C[C@H](CCOS(=O)(=O)[O-])[C@H]1CC[C@H]2[C@@H]3CC[C@H]4C[C@H](OS(=O)(=O)[O-])[C@@H](OS(=O)(=O)[O-])C[C@]4(C)[C@H]3CC[C@]12C.[Na+].[Na+].[Na+]` [SOLOMONSTEROL B], for which the Activity result in the data set with RAW264.7 [1] is “Non-toxic”; in data set [2], “Active”. Besides, in the data set on RAW264.7 [3], the result was inactive. The fold induction at 50 µM in data set [4] came out at 4. In addition, in the data set on RAW264.7 [5], the inhibition at 50 µM is 50%.
